Measurements as given in ChEMBL document CHEMBL4689842, “EUbOPEN Chemogenomics Library wave 1” (2021).

Key:
Assay type in all cases: toxicity, cell-based
[1] = system: Fibroblast; experiment: Multiplex assay against human fibroblast
Outline: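 Live cells were stained at seeding with Hoechst33342, BioTracker Green Microtubule Cytoskeleton Dye, MitoTracker Red and Annexin V Alexa Fluor 680. Following compound addition, they were imaged on a CQ1 microscope at 37°C and 5% CO2 and gated by CellPathfinder machine learning into Hoechst high-intensity objects or normal cells, with normal cells split into healthy, pyknosed or fragmented nuclei and pyknosed cells into mitotic or apoptotic. Tubulin, mitochondrial-mass and membrane-permeability phenotypes are per cents of healthy-nucleus cells.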

[2] = system: U2OS; experiment: Incucyte cell viability with U2OS; settings: human, 10 µM, compound concentration 10 uM; note: filed as whole numbers so only -1 and 0 and 1 occur
[3] = system: HEK-293T; experiment: Incucyte cell viability with HEK293T; settings: human, 10 µM, compound concentration 10 uM; note: filed as whole numbers so only -1 and 0 and 1 occur
[4] = 12 h, 1 µM, compound concentration 1 uM, replicate 1
[5] = 12 h, 1 µM, compound concentration 1 uM, replicate 2
[6] = 12 h, 10 µM, compound concentration 10 uM, replicate 1
[7] = 12 h, 10 µM, compound concentration 10 uM, replicate 2
[8] = 24 h, 1 µM, compound concentration 1 uM, replicate 1
[9] = 24 h, 1 µM, compound concentration 1 uM, replicate 2
[10] = 24 h, 10 µM, compound concentration 10 uM, replicate 1
[11] = 24 h, 10 µM, compound concentration 10 uM, replicate 2
[12] = 48 h, 1 µM, compound concentration 1 uM, replicate 1
[13] = 48 h, 1 µM, compound concentration 1 uM, replicate 2
[14] = 48 h, 10 µM, compound concentration 10 uM, replicate 1
[15] = 48 h, 10 µM, compound concentration 10 uM, replicate 2
[16] = 18 h, replicate number 1, timepoint 18 hours
[17] = 24 h, replicate number 1, timepoint 24 hours

Structure (SMILES): N#CCNC(=O)c1ccc(-c2ccnc(Nc3ccc(N4CCOCC4)cc3)n2)cc1 [MOMELOTINIB]
- Population Apoptotic (%) [1, 4]: 64%
- Population Fragmented Nuclei (%) [1, 4]: 26%
- Population Healthy Nuclei (%) [1, 4]: 40%
- Population Hoechst High Intensity Objects (%) [1, 4]: 11%
- Population Membrane Permeable-Phenotype (%) [1, 4]: 30%
- Population Mitochondria Different-Phenotype (%) [1, 4]: 4%
- Population Mitotic Cells (%) [1, 4]: 35%
- Population Normal (%) [1, 4]: 88%
- Population Pyknosed Nuclei (%) [1, 4]: 33%
- Population Tubulin-Different-Phenotype (%) [1, 4]: 21%
- Total Cell Count [1, 4]: 117
- Population Apoptotic (%) [1, 5]: 60%
- Population Fragmented Nuclei (%) [1, 5]: 1%
- Population Healthy Nuclei (%) [1, 5]: 88%
- Population Hoechst High Intensity Objects (%) [1, 5]: 8%
- Population Membrane Permeable-Phenotype (%) [1, 5]: 2%
- Population Mitochondria Different-Phenotype (%) [1, 5]: 13%
- Population Mitotic Cells (%) [1, 5]: 40%
- Population Normal (%) [1, 5]: 91%
- Population Pyknosed Nuclei (%) [1, 5]: 9%
- Population Tubulin-Different-Phenotype (%) [1, 5]: 11%
- Total Cell Count [1, 5]: 3119
- Population Apoptotic (%) [1, 6]: 63%
- Population Fragmented Nuclei (%) [1, 6]: 40%
- Population Healthy Nuclei (%) [1, 6]: 28%
- Population Hoechst High Intensity Objects (%) [1, 6]: 13%
- Population Membrane Permeable-Phenotype (%) [1, 6]: 16%
- Population Mitochondria Different-Phenotype (%) [1, 6]: 10%
- Population Mitotic Cells (%) [1, 6]: 36%
- Population Normal (%) [1, 6]: 86%
- Population Pyknosed Nuclei (%) [1, 6]: 31%
- Population Tubulin-Different-Phenotype (%) [1, 6]: 45%
- Total Cell Count [1, 6]: 153
- Population Apoptotic (%) [1, 7]: 13%
- Population Fragmented Nuclei (%) [1, 7]: 27%
- Population Healthy Nuclei (%) [1, 7]: 47%
- Population Hoechst High Intensity Objects (%) [1, 7]: 10%
- Population Membrane Permeable-Phenotype (%) [1, 7]: 0%
- Population Mitochondria Different-Phenotype (%) [1, 7]: 6%
- Population Mitotic Cells (%) [1, 7]: 86%
- Population Normal (%) [1, 7]: 89%
- Population Pyknosed Nuclei (%) [1, 7]: 24%
- Population Tubulin-Different-Phenotype (%) [1, 7]: 6%
- Total Cell Count [1, 7]: 56
- Population Apoptotic (%) [1, 8]: 56%
- Population Fragmented Nuclei (%) [1, 8]: 26%
- Population Healthy Nuclei (%) [1, 8]: 52%
- Population Hoechst High Intensity Objects (%) [1, 8]: 11%
- Population Membrane Permeable-Phenotype (%) [1, 8]: 27%
- Population Mitochondria Different-Phenotype (%) [1, 8]: 0%
- Population Mitotic Cells (%) [1, 8]: 43%
- Population Normal (%) [1, 8]: 88%
- Population Pyknosed Nuclei (%) [1, 8]: 20%
- Population Tubulin-Different-Phenotype (%) [1, 8]: 18%
- Total Cell Count [1, 8]: 127
- Population Apoptotic (%) [1, 9]: 66%
- Population Fragmented Nuclei (%) [1, 9]: 7%
- Population Healthy Nuclei (%) [1, 9]: 86%
- Population Hoechst High Intensity Objects (%) [1, 9]: 10%
- Population Membrane Permeable-Phenotype (%) [1, 9]: 6%
- Population Mitochondria Different-Phenotype (%) [1, 9]: 15%
- Population Mitotic Cells (%) [1, 9]: 33%
- Population Normal (%) [1, 9]: 89%
- Population Pyknosed Nuclei (%) [1, 9]: 5%
- Population Tubulin-Different-Phenotype (%) [1, 9]: 8%
- Total Cell Count [1, 9]: 3108
- Population Apoptotic (%) [1, 10]: 48%
- Population Fragmented Nuclei (%) [1, 10]: 39%
- Population Healthy Nuclei (%) [1, 10]: 37%
- Population Hoechst High Intensity Objects (%) [1, 10]: 14%
- Population Membrane Permeable-Phenotype (%) [1, 10]: 29%
- Population Mitochondria Different-Phenotype (%) [1, 10]: 12%
- Population Mitotic Cells (%) [1, 10]: 51%
- Population Normal (%) [1, 10]: 85%
- Population Pyknosed Nuclei (%) [1, 10]: 23%
- Population Tubulin-Different-Phenotype (%) [1, 10]: 46%
- Total Cell Count [1, 10]: 147
- Population Apoptotic (%) [1, 11]: 45%
- Population Fragmented Nuclei (%) [1, 11]: 31%
- Population Healthy Nuclei (%) [1, 11]: 52%
- Population Hoechst High Intensity Objects (%) [1, 11]: 5%
- Population Membrane Permeable-Phenotype (%) [1, 11]: 28%
- Population Mitochondria Different-Phenotype (%) [1, 11]: 34%
- Population Mitotic Cells (%) [1, 11]: 54%
- Population Normal (%) [1, 11]: 94%
- Population Pyknosed Nuclei (%) [1, 11]: 16%
- Population Tubulin-Different-Phenotype (%) [1, 11]: 14%
- Total Cell Count [1, 11]: 59
- Population Apoptotic (%) [1, 12]: 44%
- Population Fragmented Nuclei (%) [1, 12]: 34%
- Population Healthy Nuclei (%) [1, 12]: 57%
- Population Hoechst High Intensity Objects (%) [1, 12]: 16%
- Population Membrane Permeable-Phenotype (%) [1, 12]: 16%
- Population Mitochondria Different-Phenotype (%) [1, 12]: 1%
- Population Mitotic Cells (%) [1, 12]: 55%
- Population Normal (%) [1, 12]: 83%
- Population Pyknosed Nuclei (%) [1, 12]: 8%
- Population Tubulin-Different-Phenotype (%) [1, 12]: 17%
- Total Cell Count [1, 12]: 129
- Population Apoptotic (%) [1, 13]: 80%
- Population Fragmented Nuclei (%) [1, 13]: 33%
- Population Healthy Nuclei (%) [1, 13]: 61%
- Population Hoechst High Intensity Objects (%) [1, 13]: 15%
- Population Membrane Permeable-Phenotype (%) [1, 13]: 4%
- Population Mitotic Cells (%) [1, 13]: 20%
- Population Normal (%) [1, 13]: 84%
- Population Pyknosed Nuclei (%) [1, 13]: 5%
- Population Tubulin-Different-Phenotype (%) [1, 13]: 21%
- Total Cell Count [1, 13]: 117
- Population Apoptotic (%) [1, 14]: 60%
- Population Fragmented Nuclei (%) [1, 14]: 47%
- Population Healthy Nuclei (%) [1, 14]: 40%
- Population Hoechst High Intensity Objects (%) [1, 14]: 14%
- Population Membrane Permeable-Phenotype (%) [1, 14]: 25%
- Population Mitochondria Different-Phenotype (%) [1, 14]: 9%
- Population Mitotic Cells (%) [1, 14]: 40%
- Population Normal (%) [1, 14]: 85%
- Population Pyknosed Nuclei (%) [1, 14]: 11%
- Population Tubulin-Different-Phenotype (%) [1, 14]: 37%
- Total Cell Count [1, 14]: 155
- Population Apoptotic (%) [1, 15]: 50%
- Population Fragmented Nuclei (%) [1, 15]: 52%
- Population Hoechst High Intensity Objects (%) [1, 15]: 8%
- Population Membrane Permeable-Phenotype (%) [1, 15]: 11%
- Population Mitochondria Different-Phenotype (%) [1, 15]: 1%
- Population Mitotic Cells (%) [1, 15]: 50%
- Population Normal (%) [1, 15]: 91%
- Population Pyknosed Nuclei (%) [1, 15]: 6%
- Population Tubulin-Different-Phenotype (%) [1, 15]: 58%
- Total Cell Count [1, 15]: 162
- Growth Rate ([2]; 0 h, replicate number 2, timepoint 0 hours): 1
- Growth Rate ([2]; 12 h, replicate number 1, timepoint 12 hours): 1
- Growth Rate [2, 16]: 0
- Growth Rate [2, 17]: 0
- Growth Rate ([3]; 0 h, replicate number 1, timepoint 0 hours): 0
- Growth Rate [3, 16]: 0
- Growth Rate ([3]; 18 h, replicate number 2, timepoint 18 hours): 1
- Growth Rate [3, 17]: 0
